From ChEMBL document CHEMBL3994613, “Diaryltriazenes as antibacterial agents against methicillin resistant Staphylococcus aureus (MRSA) and Mycobacterium smegmatis” (Eur J Med Chem, 2017)
≈ marks a conversion by molar mass, not a printed value.

How the values were obtained:
Staphylococcus aureus [1] = test: Bactericidal activity against methicillin-resistant Staphylococcus aureus USA300 after 18 to 20 hrs by microdilution method; type: functional
In short: (§1)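 EUCAST broth microdilution in LB broth. Inoculum prepared by direct colony suspension from 20–24 h LB agar (E. coli DH10β) or 5% sheep blood BHI agar (MRSA USA300) growth. Final inoculum 2×10^4 CFU/mL, 18–20 h aerobic at 37 °C, growth read on a plate reader, at least duplicate.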

[2] = Stability of the compound in solid state; type: physicochemical
Acinetobacter baumannii [3] = test: Antibacterial activity against Acinetobacter baumannii ATCC 19606 after 18 to 20 hrs by broth microdilution method; type: functional; conditions: ATCC 19606 = CIP 70.34 = JCM 6841
In short: (§2)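 Broth microdilution per EUCAST in TSB broth. Inoculum prepared by CLSI direct colony suspension from 20–24 h TSA colonies, final 3×10^4 CFU/mL. Aerobic incubation for 18–20 h at 37 °C, growth read on plate reader, at least one duplicate.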

Escherichia coli [4] = test: Antibacterial activity against N43 CGSC 5583 knock out Escherichia coli after 18 to 20 hrs by microdilution method; type: functional
In short: (§3)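 Broth microdilution per EUCAST in LB broth. Inoculum from 20–24 h colonies by CLSI direct colony suspension (LB agar for E. coli), final 2×10^4 CFU/mL. Read after 18–20 h aerobic incubation at 37 °C on plate reader, at least one duplicate.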

[5] = Solubility of the compound in water; type: physicochemical; conditions: buffer
Bacillus subtilis [6] = test: Antibacterial activity against Bacillus subtilis ATCC 6051 after 18 to 20 hrs by broth microdilution method; type: functional; in short: as §3
Staphylococcus aureus [7] = test: Antibacterial activity against methicillin-resistant Staphylococcus aureus 1653 after 18 to 20 hrs by broth microdilution method; type: functional
In short: (§4)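 EUCAST broth microdilution in LB broth. Inoculum from 20–24 h colonies on 5% sheep blood BHI agar, final 3×10^4 CFU/mL, 18–20 h aerobic at 37 °C, plate reader, at least duplicate.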

Klebsiella pneumoniae [8] = test: Antibacterial activity against Klebsiella pneumoniae ATCC 700603 after 18 to 20 hrs by broth microdilution method; type: functional; in short: as §2
Pseudomonas aeruginosa = test: Antibacterial activity against Pseudomonas aeruginosa PA0001 after 18 to 20 hrs by broth microdilution method; type: functional
In short: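 EUCAST broth microdilution in LB broth. Inoculum from 20–24 h LB agar colonies (CLSI direct colony suspension), final 3×10^4 CFU/mL. Aerobic incubation 18–20 h at 37 °C, plate-reader read-out, at least one duplicate.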

Staphylococcus aureus [9] = test: Antibacterial activity against methicillin-resistant Staphylococcus aureus USA300 after 18 to 20 hrs by microdilution method; type: functional; in short: as §1
Acinetobacter baumannii [10] = test: Antibacterial activity against Acinetobacter baumannii ATCC BAA-1605 after 18 to 20 hrs by broth microdilution method; type: functional; in short: as §2
Escherichia coli [11] = test: Antibacterial activity against Escherichia coli D22 after 18 to 20 hrs by microdilution method; type: functional; in short: as §3
[12] = test system: Mycolicibacterium smegmatis; test: Bactericidal activity against Mycobacterium smegmatis MC2 155 after 96 hrs by microdilution method; type: functional; conditions: str. MC2 155, 96 h
In short: (§5)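 Microdilution in TSB broth. Inoculum from colonies grown 96 h on TSA, final 1×10^5 CFU/mL, aerobic 94–98 h at 37 °C, growth read on a plate reader, at least duplicate.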

[13] = Stability of the compound in organic solvent; type: physicochemical
Streptococcus pneumoniae [14] = test: Antibacterial activity against Streptococcus pneumoniae R6 after 18 to 20 hrs by broth microdilution method; type: functional
In short: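 Broth microdilution per EUCAST in BHI broth. Inoculum from colonies on BHI agar with 5% sheep blood, final 5×10^4 CFU/mL. Read after 18–20 h anaerobic incubation at 37 °C.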

Staphylococcus aureus [15] = test: Bactericidal activity against methicillin-resistant Staphylococcus aureus 1653 after 18 to 20 hrs by broth microdilution method; type: functional; in short: as §4
Enterococcus faecalis [16] = test: Antibacterial activity against vancomycin resistant Enterococcus faecalis 501 after 18 to 20 hrs by broth microdilution method; type: functional
In short: (§6)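 EUCAST microdilution in BHI broth. Inoculum from 20–24 h colonies on 5% sheep blood BHI agar, final 3×10^4 CFU/mL, 18–20 h aerobic at 37 °C, plate reader, at least duplicate.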

Escherichia coli [17] = test: Antibacterial activity against Escherichia coli DH10beta harboring pHuLUC3 after 18 to 20 hrs by microdilution method; type: functional; in short: as §1
Bacillus subtilis [18] = test: Bactericidal activity against Bacillus subtilis ATCC 6051 after 18 to 20 hrs by broth microdilution method; type: functional
[19] = Stability of the compound in water; type: physicochemical; conditions: buffer
Saccharomyces cerevisiae = test: Antibacterial activity against Saccharomyces cerevisiae after 18 to 20 hrs by microdilution method
In short: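 Microdilution in YEP broth against wild-type yeast grown on YEP agar. Final inoculum 1×10^5 CFU/mL. Read after 18–20 h aerobic incubation at 30 °C on plate reader, at least one duplicate.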

Staphylococcus aureus [20] = test: Induction of membrane integrity impairment in Staphylococcus aureus USA300 assessed as cells with intact membrane at 2 ug/ml measured after 30 mins by Baclight assay relative to control; type: functional
In short: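 LIVE/DEAD BacLight fluorescence assay. Dye was then added and incubated 15 min in the dark at room temperature. Intact membrane % came from a live/dead (isopropanol-killed) standard curve, at least triplicate, mean±SD.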

Klebsiella pneumoniae [21] = test: Antibacterial activity against Klebsiella pneumoniae ATCC 13882 after 18 to 20 hrs by broth microdilution method; type: functional; in short: as §2
[22] = test system: Mycolicibacterium smegmatis; test: Antimycobacterial activity against Mycobacterium smegmatis MC2 155 after 94 to 98 hrs by microdilution method; type: functional; conditions: str. MC2 155; in short: as §5
Streptococcus pneumoniae [23] = test: Bactericidal activity against Streptococcus pneumoniae R6 after 18 to 20 hrs by broth microdilution method; type: functional
Escherichia coli [24] = test: Bactericidal activity against Escherichia coli D22 after 18 to 20 hrs by microdilution method; type: functional
Enterococcus faecalis [25] = test: Bactericidal activity against vancomycin resistant Enterococcus faecalis 501 after 18 to 20 hrs by broth microdilution method; type: functional; in short: as §6
Staphylococcus aureus [26] = test: Induction of membrane integrity impairment in Staphylococcus aureus USA300 assessed as cells with intact membrane at 8 ug/ml measured after 30 mins by Baclight assay relative to control; type: functional
In short: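 LIVE/DEAD BacLight fluorescence assay. Live cells in 0.85% NaCl at OD600 0.2 were exposed to compound in DMSO for 30 min at 37 °C. Dye was then added and incubated 15 min in the dark at room temperature. Fluorescence read at ex 485 nm, em 530/630 nm. Intact membrane % came from a live/dead (isopropanol-killed) standard curve, at least triplicate, mean±SD.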

Escherichia coli [27] = test: Bactericidal activity against Escherichia coli DH10beta harboring pHuLUC3 after 18 to 20 hrs by microdilution method; type: functional; in short: as §1
[28] = test system: Mycolicibacterium smegmatis; test: Antimycobacterial activity against Mycobacterium smegmatis MC2 155 after 3 days by broth macrodilution method; type: functional; conditions: str. MC2 155, 72 h

Compound	MBC (Staphylococcus aureus [1]) [µg/mL]	Stability [2]	MIC (Acinetobacter baumannii [3]) [µg/mL]	MIC (Escherichia coli [4]) [µg/mL]	solubility [5]	MIC (Bacillus subtilis [6]) [µg/mL]	MIC (Staphylococcus aureus [7]) [µg/mL]	MIC (Klebsiella pneumoniae [8]) [µg/mL]	MIC (Pseudomonas aeruginosa) [µg/mL]	MIC (Staphylococcus aureus [9]) [µg/mL]	MIC (Acinetobacter baumannii [10]) [µg/mL]	MIC (Escherichia coli [11]) [µg/mL]	MBC [12] [µg/mL]	Stability [13]	MIC (Streptococcus pneumoniae [14]) [µg/mL]	MBC (Staphylococcus aureus [15]) [µg/mL]	MIC (Escherichia coli [17]) [µg/mL]	Stability [19]	MIC (Saccharomyces cerevisiae) [µg/mL]	MIC [22] [µg/mL]	other results
O=C(c1ccccc1F)N(/N=N/c1ccc([N+](=O)[O-])cc1C(F)(F)F)c1ccc([N+](=O)[O-])cc1C(F)(F)F	0.5 (≈ 0.917 µM)	Stable	> 128	> 128	Soluble	2 (≈ 3.67 µM)	0.5 (≈ 0.917 µM)	> 128	> 128	0.25 (≈ 0.458 µM)	> 128	> 128	128 (≈ 235 µM)	Stable	0.5 (≈ 0.917 µM)	4 (≈ 7.34 µM)	> 128	Stable	> 128	16 (≈ 29.3 µM)	MIC (Enterococcus faecalis [16]): > 128 µg/mL; MBC (Bacillus subtilis [18]): > 64 µg/mL; Cells with intact membrane (Staphylococcus aureus [20]): 103.8%; MIC (Klebsiella pneumoniae [21]): > 128 µg/mL; MBC (Streptococcus pneumoniae [23]): 1 µg/mL (≈ 1.83 µM)
FC(F)(F)c1cc(Cl)ccc1/N=N/Nc1ccc(Cl)cc1C(F)(F)F	1 (≈ 2.49 µM)	Stable	> 128	> 128	Soluble	1 (≈ 2.49 µM)	1 (≈ 2.49 µM)	> 128	> 128	1 to 128 (≈ 2.49 to 318 µM)	> 128	2 (≈ 4.97 µM)	128 (≈ 318 µM)	Stable	0.5 (≈ 1.24 µM)	1 (≈ 2.49 µM)	> 128	Stable	> 128	8 (≈ 19.9 µM)	MIC (Enterococcus faecalis [16]): 2 µg/mL (≈ 4.97 µM); MBC (Escherichia coli [24]): > 128 µg/mL; MBC (Bacillus subtilis [18]): 32 µg/mL (≈ 79.6 µM); MBC (Enterococcus faecalis [25]): > 128 µg/mL; Cells with intact membrane (Staphylococcus aureus [20]): 31.2%; MIC (Klebsiella pneumoniae [21]): > 128 µg/mL; MBC (Streptococcus pneumoniae [23]): 1 µg/mL (≈ 2.49 µM)
O=[N+]([O-])c1ccc(/N=N/Nc2ccc([N+](=O)[O-])cc2Cl)c(Cl)c1	4 (≈ 11.2 µM)	–	–	–	–	–	–	–	–	2 (≈ 5.62 µM)	–	–	–	–	–	–	> 128	–	> 128	> 128	Activity (Staphylococcus aureus [26]): 64.6%
CC(=O)N(/N=N/c1ccc([N+](=O)[O-])cc1C(F)(F)F)c1ccc([N+](=O)[O-])cc1C(F)(F)F	0.25 (≈ 0.537 µM)	Stable	> 128	> 128	Soluble	0.125 (≈ 0.269 µM)	0.25 (≈ 0.537 µM)	> 128	> 128	0.25 (≈ 0.537 µM)	> 128	1 (≈ 2.15 µM)	128 (≈ 275 µM)	Stable	0.06 (≈ 0.129 µM)	0.5 (≈ 1.07 µM)	64 (≈ 138 µM)	Stable	> 128	16 (≈ 34.4 µM)	MIC (Enterococcus faecalis [16]): 4 µg/mL (≈ 8.6 µM); MBC (Escherichia coli [24]): > 128 µg/mL; MBC (Bacillus subtilis [18]): 4 µg/mL (≈ 8.6 µM); MBC (Enterococcus faecalis [25]): > 128 µg/mL; MBC (Escherichia coli [27]): > 128 µg/mL; Cells with intact membrane (Staphylococcus aureus [20]): 103%; MIC (Klebsiella pneumoniae [21]): > 128 µg/mL; MBC (Streptococcus pneumoniae [23]): 0.5 µg/mL (≈ 1.07 µM)
O=C(c1ccccc1)N(/N=N/c1ccc([N+](=O)[O-])cc1C(F)(F)F)c1ccc([N+](=O)[O-])cc1C(F)(F)F	0.5 to 2 (≈ 0.948 to 3.79 µM)	Stable	> 128	> 128	Soluble	0.5 (≈ 0.948 µM)	0.5 (≈ 0.948 µM)	> 128	> 128	0.5 to 2 (≈ 0.948 to 3.79 µM)	> 128	> 128	> 128	Stable	0.5 (≈ 0.948 µM)	1 (≈ 1.9 µM)	≥ 128	Stable	> 128	32 (≈ 60.7 µM)	MIC (Enterococcus faecalis [16]): > 128 µg/mL; MBC (Bacillus subtilis [18]): 16 µg/mL (≈ 30.3 µM); MBC (Escherichia coli [27]): > 128 µg/mL; Cells with intact membrane (Staphylococcus aureus [20]): 95.8%; MIC (Klebsiella pneumoniae [21]): > 128 µg/mL; MBC (Streptococcus pneumoniae [23]): 1 µg/mL (≈ 1.9 µM)
CCOC(=O)/C=C/[N+](CC)(CC)CC.O=[N+]([O-])c1ccc(/N=N/[N-]c2ccc([N+](=O)[O-])cc2C(F)(F)F)c(C(F)(F)F)c1	–	Stable	–	–	Soluble	–	–	–	–	–	–	–	–	Stable	–	–	–	Stable	–	–	–
CC[N+](/C=C/C(=O)OC)(CC)CC.O=[N+]([O-])c1ccc(/N=N/[N-]c2ccc([N+](=O)[O-])cc2C(F)(F)F)c(C(F)(F)F)c1	–	Stable	–	–	Soluble	–	–	–	–	–	–	–	–	Stable	–	–	–	Stable	–	–	–
CCN(CC)CC.O=[N+]([O-])c1ccc(/N=N/Nc2ccc([N+](=O)[O-])cc2C(F)(F)F)c(C(F)(F)F)c1	–	Stable	–	–	Soluble	–	–	–	–	–	–	–	–	Stable	–	–	–	Stable	–	–	–
CC1(C)S[C@@H]2[C@H](NC(=O)[C@H](N)c3ccc(O)cc3)C(=O)N2[C@H]1C(=O)O [AMOXICILLIN]	–	–	–	–	–	–	–	–	–	–	–	–	–	–	–	–	–	–	–	–	MIC [28]: 8 to 16 µg/mL (≈ 21.9 to 43.8 µM)
